Experimental data from ChEMBL document CHEMBL3414516, “Novel pyridyl substituted 4,5-dihydro-[1,2,4]triazolo[4,3-a]quinolines as potent and selective aldosterone synthase inhibitors with improved in vitro metabolic stability” (J Med Chem, 2015).

Target: T1, Cytochrome P450 11B2, mitochondrial (Homo sapiens, UniProt P19099)
T1 sequence (P19099 whole entry): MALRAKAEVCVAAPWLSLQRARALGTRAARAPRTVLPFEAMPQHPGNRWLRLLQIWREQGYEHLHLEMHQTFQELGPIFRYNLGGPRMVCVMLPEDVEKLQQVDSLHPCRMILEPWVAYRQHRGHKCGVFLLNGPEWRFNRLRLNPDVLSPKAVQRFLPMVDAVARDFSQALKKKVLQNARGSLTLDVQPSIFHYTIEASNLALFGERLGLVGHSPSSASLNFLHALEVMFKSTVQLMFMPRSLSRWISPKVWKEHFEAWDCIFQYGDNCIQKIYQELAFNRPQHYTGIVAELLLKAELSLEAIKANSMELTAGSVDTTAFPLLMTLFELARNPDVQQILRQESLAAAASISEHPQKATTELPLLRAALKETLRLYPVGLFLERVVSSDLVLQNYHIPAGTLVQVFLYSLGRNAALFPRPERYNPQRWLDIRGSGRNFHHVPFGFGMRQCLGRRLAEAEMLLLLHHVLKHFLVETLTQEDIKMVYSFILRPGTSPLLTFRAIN
Test: Inhibition of human CYP11B2 expressed in V79 MZh cells using [14C]-deoxycorticosterone substrate incubated for 6 hrs by HPTLC method
Assay type: cell-based, V79MZh
How it was run: (§1)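 V79 MZh cells expressing human CYP11B1 or CYP11B2 were incubated 6 h with [¹⁴C]-deoxycorticosterone and inhibitor at various concentrations. Steroids were extracted with ethyl acetate, separated by HPTLC and quantified by phosphoimager.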

Row | IC50 [µM] | SMILES
1 | 0.542 | CCc1nnc2n1-c1c(F)cc(-c3cccnc3)cc1CC2
2 | 4.35 | Fc1cc2c(cc1-c1cccnc1)CCc1nnc(Cc3ccccc3)n1-2
3 | > 10 | Fc1cc(-c2cccnc2)cc2c1-n1c(nnc1-c1ccccc1)CC2
4 | > 10 | CC(C)c1nnc2n1-c1c(F)cc(-c3cccnc3)cc1CC2
5 | 0.979 | CCc1nnc2n1-c1cc(F)c(-c3cccnc3)cc1CC2
6 | 0.0195 | Cc1c(F)cncc1-c1cc(F)c2c(c1)CCc1nnc(C)n1-2

Target: T2, Cytochrome P450 11B1, mitochondrial (Homo sapiens, UniProt P15538)
T2 sequence (P15538 whole entry): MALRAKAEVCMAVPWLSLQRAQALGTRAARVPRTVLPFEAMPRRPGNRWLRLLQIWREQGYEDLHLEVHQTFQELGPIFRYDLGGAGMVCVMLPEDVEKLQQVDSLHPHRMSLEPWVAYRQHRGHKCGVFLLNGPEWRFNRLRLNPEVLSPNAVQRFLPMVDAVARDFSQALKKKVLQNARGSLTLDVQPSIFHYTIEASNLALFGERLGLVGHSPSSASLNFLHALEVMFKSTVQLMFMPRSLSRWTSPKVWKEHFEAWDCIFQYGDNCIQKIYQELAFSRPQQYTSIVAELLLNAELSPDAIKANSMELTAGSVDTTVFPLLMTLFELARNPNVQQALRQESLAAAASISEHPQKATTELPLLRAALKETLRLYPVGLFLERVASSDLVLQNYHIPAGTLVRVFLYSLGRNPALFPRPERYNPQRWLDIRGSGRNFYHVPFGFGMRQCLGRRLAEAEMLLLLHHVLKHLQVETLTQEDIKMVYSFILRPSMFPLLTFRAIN
Test: Inhibition of human CYP11B1 expressed in V79 MZh cells using [14C]-deoxycorticosterone substrate incubated for 6 hrs by HPTLC method
Assay type: cell-based, V79MZh
How it was run: as §1

Row | IC50 [µM] | SMILES
7 | > 10 | CCc1nnc2n1-c1c(F)cc(-c3cccnc3)cc1CC2
8 | > 10 | Fc1cc2c(cc1-c1cccnc1)CCc1nnc(Cc3ccccc3)n1-2
9 | > 10 | Fc1cc(-c2cccnc2)cc2c1-n1c(nnc1-c1ccccc1)CC2
10 | > 10 | CC(C)c1nnc2n1-c1c(F)cc(-c3cccnc3)cc1CC2
11 | > 10 | CCc1nnc2n1-c1cc(F)c(-c3cccnc3)cc1CC2
12 | 4.52 | Cc1c(F)cncc1-c1cc(F)c2c(c1)CCc1nnc(C)n1-2

Organism: Homo sapiens
Test: Selectivity index, ratio of IC50 for human CYP11B1 to IC50 human CYP11B2

Row | Ratio IC50 | SMILES
13 | 232 | Cc1c(F)cncc1-c1cc(F)c2c(c1)CCc1nnc(C)n1-2

Target: T3, Aromatase (Homo sapiens, UniProt P11511)
T3 sequence (P11511 whole entry): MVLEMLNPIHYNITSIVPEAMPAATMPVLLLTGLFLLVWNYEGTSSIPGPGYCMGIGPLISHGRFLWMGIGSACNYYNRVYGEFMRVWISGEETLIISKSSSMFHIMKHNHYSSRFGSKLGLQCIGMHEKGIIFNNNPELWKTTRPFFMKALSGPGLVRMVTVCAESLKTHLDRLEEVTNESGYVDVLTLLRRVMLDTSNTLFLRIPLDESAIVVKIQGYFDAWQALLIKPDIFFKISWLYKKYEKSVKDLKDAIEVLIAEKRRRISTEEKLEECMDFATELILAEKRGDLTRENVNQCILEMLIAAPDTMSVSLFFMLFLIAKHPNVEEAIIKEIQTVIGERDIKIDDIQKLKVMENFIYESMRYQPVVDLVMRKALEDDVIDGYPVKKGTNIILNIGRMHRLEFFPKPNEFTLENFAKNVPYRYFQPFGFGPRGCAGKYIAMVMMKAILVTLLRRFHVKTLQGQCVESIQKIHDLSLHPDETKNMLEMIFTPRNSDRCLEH
Test: Inhibition of CYP19 in human placental microsomes using [1beta-3H]androstenedione substrate
Design: species or system Placenta

Row | IC50 [µM] | SMILES
14 | > 10 | CCc1nnc2n1-c1c(F)cc(-c3cccnc3)cc1CC2
15 | > 10 | Fc1cc2c(cc1-c1cccnc1)CCc1nnc(Cc3ccccc3)n1-2
16 | > 10 | Fc1cc(-c2cccnc2)cc2c1-n1c(nnc1-c1ccccc1)CC2
17 | > 10 | CC(C)c1nnc2n1-c1c(F)cc(-c3cccnc3)cc1CC2
18 | > 10 | CCc1nnc2n1-c1cc(F)c(-c3cccnc3)cc1CC2
19 | > 10 | Cc1c(F)cncc1-c1cc(F)c2c(c1)CCc1nnc(C)n1-2

Target: T4, Steroid 17-alpha-hydroxylase/17,20 lyase (Homo sapiens, UniProt P05093)
T4 sequence (P05093 whole entry): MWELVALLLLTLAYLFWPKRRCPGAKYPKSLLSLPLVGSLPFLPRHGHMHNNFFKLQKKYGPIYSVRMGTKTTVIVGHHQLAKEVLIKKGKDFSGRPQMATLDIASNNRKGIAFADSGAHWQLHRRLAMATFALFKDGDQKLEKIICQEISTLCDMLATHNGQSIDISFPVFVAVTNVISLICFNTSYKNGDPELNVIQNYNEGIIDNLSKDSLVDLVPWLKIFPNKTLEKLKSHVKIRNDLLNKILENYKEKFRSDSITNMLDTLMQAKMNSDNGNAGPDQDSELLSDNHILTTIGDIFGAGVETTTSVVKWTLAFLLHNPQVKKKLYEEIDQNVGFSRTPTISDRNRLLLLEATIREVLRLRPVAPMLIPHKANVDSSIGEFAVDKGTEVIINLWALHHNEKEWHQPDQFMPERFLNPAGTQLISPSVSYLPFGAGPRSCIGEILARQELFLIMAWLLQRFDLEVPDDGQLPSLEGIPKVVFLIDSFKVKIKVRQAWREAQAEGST
Test: Inhibition of human CYP17 expressed in Escherichia coli coexpressing human CYP17 and NADPH-P450 reductase

Row | IC50 [µM] | SMILES
20 | > 10 | CCc1nnc2n1-c1c(F)cc(-c3cccnc3)cc1CC2
21 | > 10 | Fc1cc2c(cc1-c1cccnc1)CCc1nnc(Cc3ccccc3)n1-2
22 | > 10 | Fc1cc(-c2cccnc2)cc2c1-n1c(nnc1-c1ccccc1)CC2
23 | > 10 | CC(C)c1nnc2n1-c1c(F)cc(-c3cccnc3)cc1CC2
24 | > 10 | CCc1nnc2n1-c1cc(F)c(-c3cccnc3)cc1CC2
25 | > 10 | Cc1c(F)cncc1-c1cc(F)c2c(c1)CCc1nnc(C)n1-2
